According to ChEMBL document CHEMBL4765495, “Semisynthesis and Biological Evaluation of Platencin Thioether Derivatives: Dual FabF and FabH Inhibitors against MRSA” (ACS Med Chem Lett, 2021):
Values after ≈ are worked out from the molar mass of the structure shown. Active and inactive are the calls of the source. The rule behind the calls is not given here.

Experiments:
Enterococcus faecalis = assay: Antibacterial activity against Enterococcus faecalis ATCC 29212 assessed as inhibition of bacterial growth measured after 16 hrs by agar plate dilution method; type: functional
Staphylococcus aureus [1] = assay: Antibacterial activity against Staphylococcus aureus ATCC 29213 assessed as inhibition of bacterial growth measured after 16 hrs by agar plate dilution method; type: functional
Summary of the method: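 MIC determined by plate dilution against the reference strain; values from at least two independent experiments.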

Staphylococcus aureus [2] = assay: Antibacterial activity against methicillin sensitive Staphylococcus aureus assessed as inhibition of bacterial growth measured after 16 hrs by agar plate dilution method; type: functional
Summary of the method: (§1)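 Clinical MSSA and MRSA strains isolated from local hospitals; MIC determined by plate dilution; data from at least two independent experiments.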

Staphylococcus aureus [3] = assay: Antibacterial activity against methicillin resistant Staphylococcus aureus assessed as inhibition of bacterial growth measured after 16 hrs by agar plate dilution method; type: functional; summary of the method: as §1
Staphylococcus aureus [4] = assay: Inhibition of Staphylococcus aureus FabH A81V/A111T mutant assessed as bacterial growth inhibition measured after 18 hrs by resazurin dye based broth dilution assay
Summary of the method: (§2)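 S. aureus strains carrying point mutations in the FabH active site; MIC determined by broth dilution; data from at least two independent experiments.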

Staphylococcus aureus [5] = assay: Inhibition of Staphylococcus aureus FabH A81V mutant assessed as bacterial growth inhibition measured after 18 hrs by resazurin dye based broth dilution assay; summary of the method: as §2
Staphylococcus aureus [6] = assay: Antibacterial activity against methicillin resistant Staphylococcus aureus assessed as inhibition of bacterial growth measured after 18 hrs in presence of 10% human serum by resazurin dye based broth dilution assay; type: functional
Escherichia coli [7] = assay: Antibacterial activity against Escherichia coli harboring delta tolC mutant assessed as inhibition of bacterial growth measured after 16 hrs by agar plate dilution method; type: functional
[8] = biological target: T1, 3-oxoacyl-[acyl-carrier-protein] synthase 2 (Staphylococcus aureus) (UniProt Q5TKS0); assay: Binding affinity to His6-tagged Staphylococcus aureus FabF expressed in Escherichia coli BL21 (DE3) assessed as decrease in melting temperature at 10 uM by SYPRO orange based differential scanning fluorimetry
T1 sequence (whole entry): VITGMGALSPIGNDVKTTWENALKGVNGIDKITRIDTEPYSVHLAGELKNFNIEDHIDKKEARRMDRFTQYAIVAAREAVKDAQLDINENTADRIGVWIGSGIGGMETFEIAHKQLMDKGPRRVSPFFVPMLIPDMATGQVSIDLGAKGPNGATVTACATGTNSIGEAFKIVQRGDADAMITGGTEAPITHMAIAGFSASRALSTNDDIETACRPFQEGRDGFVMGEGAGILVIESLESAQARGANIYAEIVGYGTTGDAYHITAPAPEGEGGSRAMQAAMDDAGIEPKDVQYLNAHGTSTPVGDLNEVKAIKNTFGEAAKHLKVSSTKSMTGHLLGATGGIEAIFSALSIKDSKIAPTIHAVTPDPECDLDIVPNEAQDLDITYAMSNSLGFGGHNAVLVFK
Summary of the method: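 S. aureus FabF melting curves were measured by DSF in 20 mM HEPES, 180 mM NaCl, pH 7.5, a buffer selected by screening seven buffers. ΔTm was derived from the melting-temperature shift caused by ligand; n = 4.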

Escherichia coli [9] = assay: Binding affinity to His6-tagged Escherichia coli FabH expressed in Escherichia coli BL21 (DE3) assessed as decrease in melting temperature at 10 uM by SYPRO orange based differential scanning fluorimetry
Summary of the method: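 Purified E. coli FabH melting curves were recorded with and without ligand by thermal-shift fluorometry in 1.0 M Tris-HCl, pH 6.8, a buffer chosen from seven screened. ΔTm was taken from the Tm shift; n = 4.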

Staphylococcus aureus [10] = assay: Antibacterial activity against methicillin resistant Staphylococcus aureus infected in C57BL/6J mouse model of peritonitis assessed as mouse survival when infected with 2.5x10^7 CFU bacteria at 10 mg/kg, ip administered at 1 and 5 hrs post infection; type: functional, organism-based
Summary of the method: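 Female C57BL/6J mice given a higher intraperitoneal MRSA inoculum of 2.5 × 10^7 CFU; intraperitoneal treatment at 1 and 5 h post-infection; survival recorded.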

[11] = Binding affinity to His6-tagged Escherichia coli FabF C163Q mutant expressed in Escherichia coli BL21 (DE3) assessed as binding constant measured after 200 sec by isothermal titration calorimetry
Summary of the method: (§3)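 Ligands were dissolved in PBS (10 mM, pH 7.4) and titrated into E. coli FabF(C163Q) in the same buffer. Protein was at 12 or 14 μM and ligand at 250 μM. Thermodynamic parameters (ΔH, ΔS, ΔG, Kd, n) were calculated from the heat of binding. Runs were done at least three times; one representative run was used.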

Escherichia coli [12] = assay: Binding affinity to His6-tagged Escherichia coli FabF C163Q mutant expressed in Escherichia coli BL21 (DE3) assessed as stoichiometry ratio measured after 200 sec by isothermal titration calorimetry; summary of the method: as §3
Escherichia coli [13] = assay: Binding affinity to His6-tagged Escherichia coli FabF C163Q mutant expressed in Escherichia coli BL21 (DE3) assessed as change in enthalpy measured after 200 sec by isothermal titration calorimetry; summary of the method: as §3
Escherichia coli [14] = assay: Binding affinity to His6-tagged Escherichia coli FabF C163Q mutant expressed in Escherichia coli BL21 (DE3) assessed as change in entropy measured after 200 sec by isothermal titration calorimetry; summary of the method: as §3
Escherichia coli [15] = assay: Binding affinity to His6-tagged Escherichia coli FabF C163Q mutant expressed in Escherichia coli BL21 (DE3) assessed Gibbs free energy change measured after 200 sec by isothermal titration calorimetry; summary of the method: as §3

SMILES	MIC (Enterococcus faecalis)	MIC (Staphylococcus aureus [1])	MIC (Staphylococcus aureus [2])	MIC (Staphylococcus aureus [3])	MIC (Staphylococcus aureus [4])	MIC (Staphylococcus aureus [5])	MIC (Staphylococcus aureus [6])	MIC (Escherichia coli [7])	Activity [8]	Activity (Escherichia coli [9])	Activity (Staphylococcus aureus [10])	Kd [11]	Ratio (Escherichia coli [12])	deltaH (Escherichia coli [13])	-TdeltaS (Escherichia coli [14])	deltaG (Escherichia coli [15])
C=C1C[C@]23C=C(Sc4ccc(Br)cc4)C(=O)[C@@](C)(CCC(=O)Nc4c(O)ccc(C(=O)O)c4O)[C@@H]2CC1CC3 (single isomer, unassigned)	2 µg/mL (≈ 3.27 µM)	4 µg/mL (≈ 6.53 µM)	1 µg/mL (≈ 1.63 µM)	1 µg/mL (≈ 1.63 µM)	4 µg/mL (≈ 6.53 µM)	8 µg/mL (≈ 13.1 µM)	16 µg/mL	> 32 µg/mL	Active	Active	–	–	–	–	–	–
C=C1C[C@]23C=C(Sc4ccc(C)cc4)C(=O)[C@@](C)(CCC(=O)Nc4c(O)ccc(C(=O)O)c4O)[C@@H]2CC1CC3 (single isomer, unassigned)	2 µg/mL (≈ 3.65 µM)	4 µg/mL (≈ 7.3 µM)	2 µg/mL (≈ 3.65 µM)	1 µg/mL (≈ 1.83 µM)	16 µg/mL (≈ 29.2 µM)	16 µg/mL (≈ 29.2 µM)	> 32 µg/mL	> 32 µg/mL	Active	Active	–	–	–	–	–	–
C=C1C[C@]23C=C(Sc4ccccc4C)C(=O)[C@@](C)(CCC(=O)Nc4c(O)ccc(C(=O)O)c4O)[C@@H]2CC1CC3 (single isomer, unassigned)	2 µg/mL (≈ 3.65 µM)	1 µg/mL (≈ 1.83 µM)	1 µg/mL (≈ 1.83 µM)	1 µg/mL (≈ 1.83 µM)	4 µg/mL (≈ 7.3 µM)	4 µg/mL (≈ 7.3 µM)	32 µg/mL	> 32 µg/mL	Active	Active	–	–	–	–	–	–
C=C1C[C@]23C=C(Sc4cccs4)C(=O)[C@@](C)(CCC(=O)Nc4c(O)ccc(C(=O)O)c4O)[C@@H]2CC1CC3 (single isomer, unassigned)	–	2 µg/mL (≈ 3.71 µM)	2 µg/mL (≈ 3.71 µM)	2 µg/mL (≈ 3.71 µM)	–	–	–	–	Active	Active	–	–	–	–	–	–
C=C1C[C@]23C=C(SCc4ccccc4)C(=O)[C@@](C)(CCC(=O)Nc4c(O)ccc(C(=O)O)c4O)[C@@H]2CC1CC3 (single isomer, unassigned)	2 µg/mL (≈ 3.65 µM)	2 µg/mL (≈ 3.65 µM)	1 µg/mL (≈ 1.83 µM)	1 µg/mL (≈ 1.83 µM)	4 µg/mL (≈ 7.3 µM)	8 µg/mL (≈ 14.6 µM)	16 µg/mL	> 32 µg/mL	Active	Active	inactive	–	–	–	–	–
C=C1C[C@]23C=C(Sc4ncccn4)C(=O)[C@@](C)(CCC(=O)Nc4c(O)ccc(C(=O)O)c4O)[C@@H]2CC1CC3 (single isomer, unassigned)	–	16 µg/mL (≈ 29.9 µM)	8 µg/mL (≈ 14.9 µM)	8 µg/mL (≈ 14.9 µM)	–	–	–	–	Active	Active	–	–	–	–	–	–
C=C1C[C@]23C=C(SCCO)C(=O)[C@@](C)(CCC(=O)Nc4c(O)ccc(C(=O)O)c4O)[C@@H]2CC1CC3 (single isomer, unassigned)	2 µg/mL (≈ 3.99 µM)	8 µg/mL (≈ 15.9 µM)	32 µg/mL (≈ 63.8 µM)	> 32 µg/mL	> 32 µg/mL	> 32 µg/mL	> 32 µg/mL	> 32 µg/mL	–	–	–	223 nM	1.17	-1.09 kcal/mol	-7.72 kcal/mol	-8.8 kcal/mol
C=C1C[C@@]23CCC1C[C@H]2[C@](C)(CCC(=O)Nc1c(O)ccc(C(=O)O)c1O)C(=O)[C@@H]1O[C@@H]13 (single isomer, unassigned)	2 µg/mL (≈ 4.53 µM)	8 µg/mL (≈ 18.1 µM)	4 µg/mL (≈ 9.06 µM)	4 µg/mL (≈ 9.06 µM)	> 32 µg/mL	> 32 µg/mL	16 µg/mL	4 µg/mL (≈ 9.06 µM)	Active	Active	–	102 nM	1.17	-1.66 kcal/mol	-7.59 kcal/mol	-9.25 kcal/mol
CC(=O)NC[C@H]1CN(c2ccc(N3CCOCC3)c(F)c2)C(=O)O1 [LINEZOLID]	0.5 µg/mL (≈ 1.48 µM)	0.5 µg/mL (≈ 1.48 µM)	0.5 µg/mL (≈ 1.48 µM)	0.5 µg/mL (≈ 1.48 µM)	–	–	–	–	–	–	–	–	–	–	–	–
